What was measured:
Translocator protein = Translocator protein (Homo sapiens, UniProt P30536); experiment: Inhibition of TSPO (unknown origin)
Outline: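 Membranes from male Sprague-Dawley rat cerebral cortex were homogenised and washed in Tris-HCl (30 mM, pH 7.4), then washed in Tris-citrate (50 mM, pH 7.1). Bound and free ligand were separated by filtration through GF/C filters and counted by scintillation. Percent displacement gave the IC50, and Ki was calculated as IC50/(1+[L]/Kd).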

[1] = biological target: Translocator protein (Mus musculus) (UniProt P50637); experiment: Inhibition of TSPO in mouse HT22 cells assessed as inhibition of amyloid beta (1 to 42)-induced ROS generation at 5 uM after 6 hrs by DCFDA staining based fluorescence assay relative to control; format: cell-based; details: HT-22
Translocator protein (Mus musculus), sequence (P50637 whole entry, looked up): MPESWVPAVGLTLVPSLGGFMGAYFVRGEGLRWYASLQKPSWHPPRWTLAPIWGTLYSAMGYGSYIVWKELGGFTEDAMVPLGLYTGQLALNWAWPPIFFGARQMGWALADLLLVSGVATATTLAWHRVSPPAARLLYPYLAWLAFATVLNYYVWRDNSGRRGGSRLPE

[2] = biological target: Translocator protein (Mus musculus) (UniProt P50637); experiment: Inhibition of TSPO in mouse HT22 cells assessed as inhibition of amyloid beta (1 to 42)-induced toxicity at 5 uM after 24 hrs by MTT assay relative to control; format: cell-based; details: HT-22
Outline: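 HT22 cells at 5000 per well were treated with compound (5 µM), with or without Aβ1-42 (5 µM), for 24 h at 37 °C. MTT was added for 2 h, then solubilising solution (10% Triton X-100 in isopropanol with 0.1 M HCl) for 2 h more. Absorbance read at 560 nm; % inhibition normalised to vehicle, and viability taken from compound-only wells.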

CYP1A2 = biological target: T1, CYP1A2 (Homo sapiens, UniProt P05177); experiment: Inhibition of recombinant human CYP1A2 expressed in baculosomes coexpressing rabbit NADPH-P450 reudctase assessed as residual activity at 10 uM preincubated for 5 mins followed by substrate and NADP+ addition measured after 20 mins by fluorescence assay relative to control; format: ADME; details: read-out: Activity
T1 sequence (P05177 whole entry): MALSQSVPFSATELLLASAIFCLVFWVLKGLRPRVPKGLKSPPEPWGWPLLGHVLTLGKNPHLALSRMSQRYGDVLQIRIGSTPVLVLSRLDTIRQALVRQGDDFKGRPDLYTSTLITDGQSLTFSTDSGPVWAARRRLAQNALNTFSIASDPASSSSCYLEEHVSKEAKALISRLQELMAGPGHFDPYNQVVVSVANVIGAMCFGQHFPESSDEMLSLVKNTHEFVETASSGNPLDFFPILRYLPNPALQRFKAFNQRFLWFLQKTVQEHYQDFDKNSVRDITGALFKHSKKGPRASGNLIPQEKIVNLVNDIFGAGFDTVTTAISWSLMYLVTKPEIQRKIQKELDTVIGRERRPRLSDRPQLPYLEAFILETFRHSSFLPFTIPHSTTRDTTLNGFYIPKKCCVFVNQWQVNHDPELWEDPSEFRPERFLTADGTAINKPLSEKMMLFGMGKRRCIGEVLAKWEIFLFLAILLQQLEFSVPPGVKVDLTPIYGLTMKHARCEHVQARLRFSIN
Outline: (§1)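 Vivid CYP450 kit: recombinant human CYP isozyme in Baculosomes with rabbit NADPH-P450 reductase, plus regeneration system (3.3 mM glucose-6-phosphate, 0.3 U/mL G6PDH in 100 mM potassium phosphate, pH 8.0). Mixture preincubated with sample for 5 min at 37 °C. Vivid substrate and 0.1 mM NADP+ were then added, and remaining activity read by fluorescence after 20 min.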

CYP2C9 = CYP2C9 (Homo sapiens, UniProt P11712); experiment: Inhibition of recombinant human CYP2C9 expressed in baculosomes coexpressing rabbit NADPH-P450 reudctase assessed as residual activity at 10 uM preincubated for 5 mins followed by substrate and NADP+ addition measured after 20 mins by fluorescence assay relative to control; format: ADME; details: read-out: Activity; outline: as §1
CYP2C9, sequence (P11712 whole entry): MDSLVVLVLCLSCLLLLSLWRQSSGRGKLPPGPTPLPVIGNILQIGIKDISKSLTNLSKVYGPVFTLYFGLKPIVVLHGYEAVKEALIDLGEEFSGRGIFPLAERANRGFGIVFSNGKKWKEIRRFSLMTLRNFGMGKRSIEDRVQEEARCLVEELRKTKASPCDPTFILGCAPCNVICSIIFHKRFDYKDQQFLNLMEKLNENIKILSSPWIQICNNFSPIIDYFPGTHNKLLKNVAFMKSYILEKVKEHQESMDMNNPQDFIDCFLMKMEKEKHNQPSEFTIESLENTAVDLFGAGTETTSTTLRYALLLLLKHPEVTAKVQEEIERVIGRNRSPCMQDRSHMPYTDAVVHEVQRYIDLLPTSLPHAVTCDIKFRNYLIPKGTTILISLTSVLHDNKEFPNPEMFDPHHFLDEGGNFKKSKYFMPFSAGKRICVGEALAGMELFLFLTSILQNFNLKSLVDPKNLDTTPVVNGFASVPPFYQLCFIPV

CYP2C19 = CYP2C19 (Homo sapiens, UniProt P33261); experiment: Inhibition of recombinant human CYP2C19 expressed in baculosomes coexpressing rabbit NADPH-P450 reudctase assessed as residual activity at 10 uM preincubated for 5 mins followed by substrate and NADP+ addition measured after 20 mins by fluorescence assay relative to control; format: ADME; details: read-out: Activity; outline: as §1
CYP2C19, sequence (P33261 whole entry): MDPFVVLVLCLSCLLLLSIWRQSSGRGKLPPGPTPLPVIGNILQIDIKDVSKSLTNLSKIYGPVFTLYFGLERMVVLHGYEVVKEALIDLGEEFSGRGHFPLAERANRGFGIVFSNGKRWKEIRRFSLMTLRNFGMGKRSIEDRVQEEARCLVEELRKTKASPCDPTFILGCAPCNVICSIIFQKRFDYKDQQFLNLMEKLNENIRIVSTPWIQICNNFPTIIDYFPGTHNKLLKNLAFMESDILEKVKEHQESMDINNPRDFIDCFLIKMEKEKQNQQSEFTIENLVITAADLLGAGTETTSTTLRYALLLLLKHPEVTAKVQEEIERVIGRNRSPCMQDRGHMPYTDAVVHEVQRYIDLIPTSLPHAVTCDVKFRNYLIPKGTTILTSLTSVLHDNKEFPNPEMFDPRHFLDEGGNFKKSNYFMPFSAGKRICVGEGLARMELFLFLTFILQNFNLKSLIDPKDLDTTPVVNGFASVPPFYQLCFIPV

[3] = Cytotoxicity against mouse HT22 cells assessed as cell viability at 5 uM after 24 hrs by MTT assay relative to control; format: toxicity, HT-22; details: read-out: Activity
Outline: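 MTT was added for 2 h, then solubilising solution (10% Triton X-100 in isopropanol with 0.1 M HCl) for 2 h more. Absorbance read at 560 nm; % inhibition normalised to vehicle, and viability taken from compound-only wells.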

CYP3A4 = CYP3A4 (Homo sapiens, UniProt P08684); experiment: Inhibition of recombinant human CYP3A4 expressed in baculosomes coexpressing rabbit NADPH-P450 reudctase assessed as residual activity at 10 uM preincubated for 5 mins followed by substrate and NADP+ addition measured after 20 mins by fluorescence assay relative to control; format: ADME; details: read-out: Activity; outline: as §1
CYP3A4, sequence (P08684 whole entry): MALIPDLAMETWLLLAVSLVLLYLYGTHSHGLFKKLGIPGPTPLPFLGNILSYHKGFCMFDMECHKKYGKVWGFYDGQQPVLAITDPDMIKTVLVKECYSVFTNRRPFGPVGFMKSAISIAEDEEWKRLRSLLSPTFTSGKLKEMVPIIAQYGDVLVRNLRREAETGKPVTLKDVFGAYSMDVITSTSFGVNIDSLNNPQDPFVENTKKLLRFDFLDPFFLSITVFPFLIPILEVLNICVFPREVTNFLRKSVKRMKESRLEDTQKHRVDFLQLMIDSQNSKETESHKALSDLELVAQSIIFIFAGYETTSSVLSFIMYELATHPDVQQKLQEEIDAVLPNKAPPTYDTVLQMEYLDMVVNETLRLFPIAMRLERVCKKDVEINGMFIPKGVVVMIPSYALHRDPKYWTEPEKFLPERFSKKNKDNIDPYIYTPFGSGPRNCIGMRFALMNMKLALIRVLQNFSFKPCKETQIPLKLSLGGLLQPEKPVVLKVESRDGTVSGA

CYP2D6 = CYP2D6 (Homo sapiens, UniProt P10635); experiment: Inhibition of recombinant human CYP2D6 expressed in baculosomes coexpressing rabbit NADPH-P450 reudctase assessed as residual activity at 10 uM preincubated for 5 mins followed by substrate and NADP+ addition measured after 20 mins by fluorescence assay relative to control; format: ADME; details: read-out: Activity; outline: as §1
CYP2D6, sequence (P10635 whole entry): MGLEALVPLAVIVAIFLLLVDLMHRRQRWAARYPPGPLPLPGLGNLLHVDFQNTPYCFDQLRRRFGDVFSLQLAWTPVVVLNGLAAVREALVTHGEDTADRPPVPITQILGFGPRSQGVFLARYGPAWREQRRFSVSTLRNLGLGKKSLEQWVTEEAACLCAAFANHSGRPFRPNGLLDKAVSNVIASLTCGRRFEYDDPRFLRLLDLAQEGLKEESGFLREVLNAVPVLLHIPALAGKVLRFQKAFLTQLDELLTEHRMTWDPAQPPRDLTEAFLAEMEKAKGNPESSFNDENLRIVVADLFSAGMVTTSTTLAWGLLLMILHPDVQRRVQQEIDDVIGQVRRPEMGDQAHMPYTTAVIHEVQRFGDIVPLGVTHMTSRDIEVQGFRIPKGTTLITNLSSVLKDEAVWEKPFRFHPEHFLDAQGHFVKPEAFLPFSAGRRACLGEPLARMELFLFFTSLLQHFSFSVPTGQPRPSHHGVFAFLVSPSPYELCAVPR

[4] = biological target: Translocator protein (Mus musculus) (UniProt P50637); experiment: (§2) Inhibition of TSPO in mouse HT22 cells assessed as protection against amyloid beta (1 to 42)-induced mitochondrial membrane potential loss by measuring recovery of ATP production at 5 uM preincubated for 10 mins followed by amyloid beta (1 to 42) addition measured after 7 hrs by luciferase reporter gene assay relative to control; format: cell-based; design: scale not given: the % may be the effect or the level left; details: HT-22
Outline: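 HT22 cells at 7000 per well were given compound (5 µM) for 10 min at 37 °C, then Aβ1-42 (5 µM) or DMSO vehicle, and incubated 7 h. Cells were washed, lysed in 1% Triton X-100, and protein-equalised by BCA. ATP was measured by luciferin/luciferase luminescence and normalised to vehicle.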

[5] = biological target: Translocator protein (Mus musculus) (UniProt P50637); experiment: as §2, with “mitochondrial membrane potential” for “ATP production”, “every 1 hr for 3” for “after 7”, “JC1 staining based fluorescence” for “luciferase reporter gene”; format: cell-based; design: scale not given: the % may be the effect or the level left; details: HT-22
Outline: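 HT22 cells at 30,000 per well were loaded with 7.5 µM JC-1 in phenol red-free Opti-MEM for 1 h 15 min at 37 °C, then washed. Cells were treated with compound (5 µM) and Aβ1-42 (5 µM); vehicle wells received DMSO. Green (485/535) and red (560/595) fluorescence were read hourly for 3 h. Recovery was normalised between Aβ-damaged (0%) and normal (100%) ratio.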

[6] = biological target: Voltage-gated inwardly rectifying potassium channel KCNH2 (Homo sapiens, UniProt Q12809); experiment: Inhibition of human ERG expressed in CHOK1 cells by automated patch clamp method; format: cell-based, CHO-K1
Voltage-gated inwardly rectifying potassium channel KCNH2, sequence (Q12809 whole entry): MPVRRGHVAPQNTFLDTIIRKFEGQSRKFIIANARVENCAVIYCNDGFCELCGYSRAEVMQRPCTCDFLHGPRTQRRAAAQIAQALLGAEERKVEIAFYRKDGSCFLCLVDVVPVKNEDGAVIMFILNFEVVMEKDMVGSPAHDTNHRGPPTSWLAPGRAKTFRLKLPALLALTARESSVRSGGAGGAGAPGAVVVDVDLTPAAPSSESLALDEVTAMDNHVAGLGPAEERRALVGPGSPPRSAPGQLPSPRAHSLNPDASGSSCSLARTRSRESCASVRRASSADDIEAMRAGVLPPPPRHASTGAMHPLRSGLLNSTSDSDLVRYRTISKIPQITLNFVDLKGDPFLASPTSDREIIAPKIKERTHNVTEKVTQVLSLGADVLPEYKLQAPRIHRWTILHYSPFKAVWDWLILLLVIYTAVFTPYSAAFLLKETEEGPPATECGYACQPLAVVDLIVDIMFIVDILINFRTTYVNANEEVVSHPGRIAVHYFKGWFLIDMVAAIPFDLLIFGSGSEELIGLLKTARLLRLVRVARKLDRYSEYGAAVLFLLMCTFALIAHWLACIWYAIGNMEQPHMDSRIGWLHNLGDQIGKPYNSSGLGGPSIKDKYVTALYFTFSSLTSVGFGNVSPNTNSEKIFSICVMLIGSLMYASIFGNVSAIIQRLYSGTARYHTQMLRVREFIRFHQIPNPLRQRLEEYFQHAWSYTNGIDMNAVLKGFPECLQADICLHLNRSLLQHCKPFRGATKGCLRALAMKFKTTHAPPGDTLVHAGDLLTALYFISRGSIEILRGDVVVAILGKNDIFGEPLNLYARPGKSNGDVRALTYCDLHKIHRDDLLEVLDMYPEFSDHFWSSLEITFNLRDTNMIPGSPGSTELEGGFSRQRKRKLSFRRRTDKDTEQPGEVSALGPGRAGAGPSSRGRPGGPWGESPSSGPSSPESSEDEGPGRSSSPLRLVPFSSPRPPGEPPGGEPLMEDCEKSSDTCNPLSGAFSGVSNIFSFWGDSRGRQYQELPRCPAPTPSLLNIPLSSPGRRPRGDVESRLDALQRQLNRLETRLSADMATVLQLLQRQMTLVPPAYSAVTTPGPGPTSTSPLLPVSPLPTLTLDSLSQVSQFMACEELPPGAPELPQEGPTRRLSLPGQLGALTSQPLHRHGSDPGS

Mus musculus = experiment: Cognition enhancing effect in ICR mouse model of acute Alzheimer's disease assessed as reversal of amyloid beta (1 to 42)-induced cognitive deficit by measuring spatial working memory at 30 mg/kg, ip daily for 6 days measured on day 7 by Y maze spontaneous alteration test relative to control; format: functional
Outline: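 Male ICR mice (6 weeks, 30–33 g) received Aβ1-42 500 pmol ICV in 10% DMSO/PBS. Compound in 20% cyclodextrin was given at 30 mg/kg daily for 6 days (n = 7 per group). One day later, each mouse explored a three-arm Y-maze for 8 min, and the sequence of arm entries was used to calculate % spontaneous alternation.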

Translocator protein, sequence (P30536 whole entry): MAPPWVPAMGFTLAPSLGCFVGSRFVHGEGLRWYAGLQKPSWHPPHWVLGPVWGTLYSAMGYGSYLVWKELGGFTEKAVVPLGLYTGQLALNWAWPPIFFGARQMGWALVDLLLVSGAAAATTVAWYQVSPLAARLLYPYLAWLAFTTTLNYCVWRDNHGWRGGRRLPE

Question: With `CC(=O)N(Cc1ccccc1OC(C)C)c1ccc(Cl)cc1Oc1ccccc1` as the compound, how does the IC50 (Translocator protein) read?
Answer: 0.92 nM

Question: For `O=C(NCCCN1CCCCC1)c1ccc(Cn2c(Cc3c(Cl)cccc3Cl)nc3ccccc32)cc1`, which inhibition [1] is on record?
Answer: 27%

Question: What about the inhibition [2] of the same compound?
Answer: 3%

Question: And the activity at 20 min, 10 µM (CYP1A2)?
Answer: 68.4%

Question: And the activity at 20 min, 10 µM (CYP2C9)?
Answer: 61.1%

Question: What about the activity at 20 min, 10 µM (CYP2C19) of the same compound?
Answer: 67.3%

Question: What about the viability at 24 h, 5 µM [3] of the same compound?
Answer: 86 to 118%

Question: What about the activity at 20 min, 10 µM (CYP3A4) of the same compound?
Answer: 176%

Question: And the activity at 20 min, 10 µM (CYP2D6)?
Answer: 25.5%

Question: What about the Activity [4] of the same compound?
Answer: 64%

Question: What about the Activity [5] of the same compound?
Answer: 90%

Question: Which inhibition [1] does the source give for `COc1ccc(OC)c(Cc2nc3ccccc3n2CC(=O)Nc2cc(C(C)(C)C)cc(C(C)(C)C)c2)c1` here?
Answer: 10%

Question: What about the inhibition [2] of the same compound?
Answer: 36%

Question: What about the activity at 20 min, 10 µM (CYP1A2) of the same compound?
Answer: 92.5%

Question: And the IC50 [6]?
Answer: 20 nM

Question: What about the activity at 20 min, 10 µM (CYP2C9) of the same compound?
Answer: 36.1%

Question: And the activity at 20 min, 10 µM (CYP2C19)?
Answer: 43.9%

Question: What about the viability at 24 h, 5 µM [3] of the same compound?
Answer: 99 to 112%

Question: And the activity at 20 min, 10 µM (CYP3A4)?
Answer: 43.3%

Question: And the activity at 20 min, 10 µM (CYP2D6)?
Answer: 56.3%

Question: What about the Activity [4] of the same compound?
Answer: 46%

Question: What about the Activity [5] of the same compound?
Answer: 54%

Question: With `COc1ccc(OC)c(CN(C(C)=O)c2ccc(F)cc2Oc2ccccc2)c1` as the compound, how does the IC50 (Translocator protein) read?
Answer: 1.6 nM

Question: With `CCCCCCN(CCCCCC)C(=O)Cc1c(-c2ccc(F)cc2)[nH]c2ccccc12` as the compound, how does the Ki (Translocator protein) read?
Answer: 3.25 nM

Question: What does the source list for `Cc1ccc(C(C)C)cc1NC(=O)Cn1c(-c2cc(Cl)ccc2Cl)nc2ccc(Cl)cc21`?
Answer: inhibition [1]: 107%; inhibition [2]: 0%; activity at 20 min, 10 µM (CYP1A2): 56.3%; activity at 20 min, 10 µM (CYP2C9): 29.6%; activity at 20 min, 10 µM (CYP2C19): 11.9%; viability at 24 h, 5 µM [3]: 86 to 106%; activity at 20 min, 10 µM (CYP3A4): 15.4%; activity at 20 min, 10 µM (CYP2D6): 82.2%; Activity [4]: 69%; Activity [5]: 87%

Question: For `CCCCN(CCCC)C(=O)Cc1c(-c2ccc(Cl)cc2)nc2c(Cl)cc(Cl)cn12`, which Ki (Translocator protein) is on record?
Answer: 2.68 nM

Question: Which inhibition [1] does the source give for `CN(C)CCCNC(=O)c1ccc(Cn2c(Cc3c(Cl)cccc3Cl)nc3ccccc32)cc1` here?
Answer: 9%

Question: And the inhibition [2]?
Answer: 7%

Question: And the activity at 20 min, 10 µM (CYP1A2)?
Answer: 66.1%

Question: And the activity at 20 min, 10 µM (CYP2C9)?
Answer: 53.9%

Question: What about the activity at 20 min, 10 µM (CYP2C19) of the same compound?
Answer: 72.9%

Question: And the Activity (Mus musculus)?
Answer: 62%

Question: What about the viability at 24 h, 5 µM [3] of the same compound?
Answer: 93 to 111%

Question: What about the activity at 20 min, 10 µM (CYP3A4) of the same compound?
Answer: 206%

Question: What about the activity at 20 min, 10 µM (CYP2D6) of the same compound?
Answer: 120%

Question: And the Activity [4]?
Answer: 85%

Question: What about the Activity [5] of the same compound?
Answer: 82%

Question: Which results are given for `CCN1CCCC1CNC(=O)c1ccc(Cn2c(Cc3c(Cl)cccc3Cl)nc3ccccc32)cc1` (stereo not drawn)?
Answer: inhibition [1]: 24%; inhibition [2]: 6%; activity at 20 min, 10 µM (CYP1A2): 63%; IC50 [6]: 1570 nM; activity at 20 min, 10 µM (CYP2C9): 50.6%; activity at 20 min, 10 µM (CYP2C19): 31.4%; viability at 24 h, 5 µM [3]: 62 to 122%; activity at 20 min, 10 µM (CYP3A4): 130%; activity at 20 min, 10 µM (CYP2D6): 82.4%; Activity [4]: 51%; Activity [5]: 90%

Question: For `NC(=O)CN1CCCC1=O`, which inhibition [1] is on record?
Answer: 129%

Question: And the inhibition [2]?
Answer: 29%

Question: What about the Activity (Mus musculus) of the same compound?
Answer: 32%

Question: What about the viability at 24 h, 5 µM [3] of the same compound?
Answer: 88 to 132%

Question: And the Activity [4]?
Answer: 127%

Question: What about the Activity [5] of the same compound?
Answer: 60%

Reference: ChEMBL document CHEMBL3877298, “Discovery of benzimidazole derivatives as modulators of mitochondrial function: A potential treatment for Alzheimer's disease” (Eur J Med Chem, 2017)
